Laboratory results reported in ChEMBL document CHEMBL1156179 (J Med Chem, 2010).

Key:
Adenosine receptor A1 = target: T1, Adenosine receptor A1 (Homo sapiens, UniProt P30542); assay: Displacement of [3H]CCPA from human cloned adenosine A1 receptor expressed in CHO cells; format: cell-based
T1 sequence (P30542 whole entry): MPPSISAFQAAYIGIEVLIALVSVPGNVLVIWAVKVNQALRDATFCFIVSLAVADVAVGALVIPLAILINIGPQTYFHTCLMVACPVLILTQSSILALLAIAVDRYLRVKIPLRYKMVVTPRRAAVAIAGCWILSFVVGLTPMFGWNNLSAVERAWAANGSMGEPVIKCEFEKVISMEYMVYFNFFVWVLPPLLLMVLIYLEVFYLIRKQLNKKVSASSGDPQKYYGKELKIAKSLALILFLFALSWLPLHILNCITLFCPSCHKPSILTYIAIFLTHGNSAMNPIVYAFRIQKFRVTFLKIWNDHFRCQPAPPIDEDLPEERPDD
Outline: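 CHO membranes with hA1 receptor, from 1000g 4 min spin then 100000g 30 min. Incubated 3 h at 25 °C with 1 nM [3H]CCPA, 0.2 U/mL adenosine deaminase, 20 μg protein in 50 mM Tris/HCl pH 7.4 and graded compound. Nonspecific binding with 1 mM theophylline.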

Adenosine receptor A2a = Adenosine receptor A2a (Homo sapiens, UniProt P29274); assay: Displacement of [3H]NECA from human cloned adenosine A2a receptor expressed in CHO cells; format: cell-based
Outline: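 hA2A-CHO membranes, prepared by two-step centrifugation, were incubated with 30 nM [3H]NECA, 50 μg protein and graded compound under the A1 binding conditions. Nonspecific binding with 100 μM R-PIA.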

Adenosine receptor A3 = target: T2, Adenosine receptor A3 (Homo sapiens, UniProt P0DMS8); assay: Displacement of [3H]NECA from human cloned adenosine A3 receptor expressed in CHO cells; format: cell-based
T2 sequence (P0DMS8 whole entry): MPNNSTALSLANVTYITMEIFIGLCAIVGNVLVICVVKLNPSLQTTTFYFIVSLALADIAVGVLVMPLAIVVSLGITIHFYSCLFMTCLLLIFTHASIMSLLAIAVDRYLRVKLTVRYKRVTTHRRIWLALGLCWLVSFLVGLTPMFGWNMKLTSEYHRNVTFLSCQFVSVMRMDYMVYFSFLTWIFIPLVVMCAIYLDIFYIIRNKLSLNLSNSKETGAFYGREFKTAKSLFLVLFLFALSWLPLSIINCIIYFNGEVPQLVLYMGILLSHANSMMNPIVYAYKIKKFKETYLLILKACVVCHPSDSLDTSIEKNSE

Adenosine receptor A2b = target: T3, Adenosine receptor A2b (Homo sapiens, UniProt P29275); assay: Antagonist activity at human cloned adenosine A2b receptor expressed in CHO cells assessed as inhibition of NECA-stimulated cAMP accumulation; format: functional, cell-based
T3 sequence (P29275 whole entry): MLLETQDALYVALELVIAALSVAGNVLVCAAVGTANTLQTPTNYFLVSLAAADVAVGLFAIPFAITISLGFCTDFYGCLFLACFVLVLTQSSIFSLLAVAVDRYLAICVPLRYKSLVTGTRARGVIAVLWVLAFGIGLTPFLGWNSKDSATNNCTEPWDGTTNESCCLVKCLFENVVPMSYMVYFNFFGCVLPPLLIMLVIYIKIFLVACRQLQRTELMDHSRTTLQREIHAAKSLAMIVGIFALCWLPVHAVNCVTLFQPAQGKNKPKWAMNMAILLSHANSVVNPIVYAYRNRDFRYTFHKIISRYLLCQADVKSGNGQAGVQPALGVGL
Outline: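 Membranes from CHO cells with hA2B receptor, prepared by a single 30 min spin at 54000g and resuspended in 50 mM Tris/HCl pH 7.4, used fresh. Antagonist inhibition of NECA-stimulated adenylyl cyclase gave IC50 by Hill fit; Ki from Cheng–Prusoff.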

[1] = target: Adenosine receptors; A1 & A3 (Homo sapiens) (UniProt P30542+P0DMS8); assay: Selectivity ratio of Ki for human adenosine A1 receptor to Ki for human adenosine A3
Homo sapiens = species on record: Homo sapiens; assay: Selectivity ratio of Ki for human adenosine A2A receptor to Ki for human adenosine A3

Chain of Adenosine receptor A2a (P29274 whole entry): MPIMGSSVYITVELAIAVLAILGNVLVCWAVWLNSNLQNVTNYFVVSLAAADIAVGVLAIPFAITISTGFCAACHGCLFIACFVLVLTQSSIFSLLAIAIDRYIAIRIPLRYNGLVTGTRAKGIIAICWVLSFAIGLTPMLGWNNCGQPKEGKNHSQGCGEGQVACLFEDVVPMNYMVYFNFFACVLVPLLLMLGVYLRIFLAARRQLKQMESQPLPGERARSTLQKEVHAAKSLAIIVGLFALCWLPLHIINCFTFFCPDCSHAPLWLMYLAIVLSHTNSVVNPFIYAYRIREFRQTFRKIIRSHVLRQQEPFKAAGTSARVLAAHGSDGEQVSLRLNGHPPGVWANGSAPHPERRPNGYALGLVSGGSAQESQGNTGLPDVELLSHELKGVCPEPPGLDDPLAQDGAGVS

SMILES	Ki (Adenosine receptor A1) [µM]	Ki (Adenosine receptor A2a) [µM]	Ki (Adenosine receptor A3) [µM]	Ki (Adenosine receptor A2b) [µM]	Ratio Ki [1]	Ratio Ki (Homo sapiens)
Nc1nc2nn(CCc3ccccc3)cc2c2nc(-c3ccc(Cl)cc3)nn12	0.204	2.18	0.0797	> 10	2.56	27.4
Cn1cc2c(nc(NC(=O)Cc3ccccc3)n3nc(-c4ccc(F)cc4)nc23)n1	2.29	2.54	0.000201	> 10	11400	12600
Cn1cc2c(nc(N)n3nc(-c4ccc(Cl)cc4)nc23)n1	4.86	2.02	0.0724	> 10	67.1	27.9
COc1ccc(-c2nc3c4cn(C)nc4nc(NC(=O)Cc4ccccc4)n3n2)cc1	> 30	> 100	0.000241	> 10	> 124000	> 415000
Cn1cc2c(nc(N)n3nc(-c4ccc([N+](=O)[O-])cc4)nc23)n1	> 300	> 10	0.655	> 10	> 458	> 15.3
Cn1cc2c(nc(NC(=O)c3ccccc3)n3nc(-c4ccc(Cl)cc4)nc23)n1	> 30	> 100	0.00282	> 10	> 10600	> 35500
Cn1cc2c(nc(NC(=O)c3ccccc3)n3nc(-c4ccccc4)nc23)n1	0.622	0.324	0.005	> 10	124	64.8
COc1ccc(-c2nc3c4cn(C)nc4nc(N(C(=O)c4ccccc4)C(=O)c4ccccc4)n3n2)cc1	> 10	> 10	0.00688	> 10	> 1450	> 1450
O=C(Nc1nc2nn(CCc3ccccc3)cc2c2nc(-c3ccc(Br)cc3)nn12)c1ccccc1	0.27	> 100	0.153	> 10	1.76	> 654
Cn1cc2c(nc(NC(=O)Cc3ccccc3)n3nc(-c4ccc(Br)cc4)nc23)n1	24.4	> 100	0.000345	> 10	70700	> 290000
CCn1ncc2c1nc(N)n1nc(-c3ccc(Cl)cc3)nc21	0.121	0.0838	0.565	> 10	0.21	0.15
Cn1cc2c(nc(NC(=O)Cc3ccccc3)n3nc(-c4ccco4)nc23)n1	–	–	–	–	867	522
COc1ccc(-c2nc3c4cn(C)nc4nc(N)n3n2)cc1	9.73	1.19	0.0167	> 10	583	71.3
Cn1cc2c(nc(NC(=O)Cc3ccccc3)n3nc(-c4ccccc4)nc23)n1	0.562	0.778	0.000108	> 10	5200	7200
Cn1cc2c(nc(NC(=O)c3ccccc3)n3nc(-c4ccc(Br)cc4)nc23)n1	> 30	> 100	0.00524	> 10	> 5730	> 19100
Cn1cc2c(nc(N)n3nc(-c4ccc(F)cc4)nc23)n1	1.01	0.355	0.0314	> 10	32.2	11.3

SMILES	Ki (Adenosine receptor A1) [µM]	Ki (Adenosine receptor A2a) [µM]	Ki (Adenosine receptor A3) [µM]	Ki (Adenosine receptor A2b) [µM]	Ratio Ki [1]	Ratio Ki (Homo sapiens)
Cn1cc2c(nc(NC(=O)c3ccccc3)n3nc(-c4ccc([N+](=O)[O-])cc4)nc23)n1	> 30	> 100	0.0564	> 10	> 532	> 1770
Cn1cc2c(nc(N)n3nc(-c4ccc(Br)cc4)nc23)n1	2.89	1.5	0.0386	> 10	74.9	38.9
Cn1cc2c(nc(N)n3nc(-c4ccccc4)nc23)n1	0.339	0.121	0.075	> 10	4.52	1.61
CCn1cc2c(nc(N)n3nc(-c4ccc(Cl)cc4)nc23)n1	1.57	0.843	0.0687	> 10	22.9	12.3
Cn1cc2c(nc(N(C(=O)c3ccccc3)C(=O)c3ccccc3)n3nc(-c4ccc(Cl)cc4)nc23)n1	> 10	> 10	0.00694	> 10	> 1440	> 1440
O=C(Nc1nc2nn(CCc3ccccc3)cc2c2nc(-c3ccccc3)nn12)c1ccccc1	0.313	0.963	0.0239	> 10	13.1	40.3
COc1ccc(-c2nc3c4cn(CCc5ccccc5)nc4nc(N)n3n2)cc1	0.289	1.4	0.025	> 10	11.6	56
Cn1cc2c(nc(NC(=O)Cc3ccccc3)n3nc(-c4ccc([N+](=O)[O-])cc4)nc23)n1	23.2	23.9	0.000624	> 10	37200	38300
Cn1cc2c(nc(NC(=O)Cc3ccccc3)n3nc(-c4ccc(Cl)cc4)nc23)n1	4.85	8.32	0.000248	> 10	19600	33500
Nc1nc2nn(CCc3ccccc3)cc2c2nc(-c3ccccc3)nn12	0.0748	0.196	0.0767	> 10	0.975	2.56
Nc1nc2nn(CCc3ccccc3)cc2c2nc(-c3ccc(Br)cc3)nn12	0.498	> 30	0.221	> 10	2.25	> 136
Cn1cc2c(nc(NC(=O)c3ccccc3)n3nc(-c4ccc(F)cc4)nc23)n1	2.53	> 100	0.00343	> 10	738	> 29200
Cn1cc2c(nc(N)n3nc(-c4ccco4)nc23)n1	–	–	–	–	0.33	0.009
Nc1nc2nn(CCc3ccccc3)cc2c2nc(-c3ccc(F)cc3)nn12	0.0391	0.127	0.0506	> 10	0.773	2.51
COc1ccc(-c2nc3c4cn(C)nc4nc(NC(=O)c4ccccc4)n3n2)cc1	> 30	> 100	0.0021	> 10	> 14300	> 47600
